Experimental data taken from PMC12552610 (Nature Communications, 2025).

Target: Aβ (AD brain homogenates) (Homo sapiens, UniProt P05067)
Assay: Competition of PiB against [3H]ACI-Aβ ref on AD brain homogenates
Type: binding
Method in brief: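 Insoluble AD brain fraction prepared by high-salt, Triton X-100 and sucrose ultracentrifugation steps. Competitor serially diluted from 2000 nM to 0.14 nM against tritiated Aβ reference ligand at 15 nM. Run in 50 mM Tris pH 7.5, 0.9% NaCl, 0.1% BSA for 2 h at RT, in duplicate. Samples vacuum-filtered on GF/C, washed five times with ice-cold Tris, then scintillation-counted.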

Aβ (AD brain homogenates), sequence (P05067 672-713): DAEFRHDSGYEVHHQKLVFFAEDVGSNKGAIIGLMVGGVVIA

displacement of Aβ ref cmpd: can be displaced by it
SMILES: CNc1ccc(-c2nc3ccc(O)cc3s2)cc1 [Pittsburg compound B, 2-(4-(Methylamino)phenyl)benzo[d]thiazol-6-ol]
